A selection: hits, their analogues and other compounds. The true share with any hit is near 2.5%.
KLK7 zymogen act – proKLK7 zymogen activators, primary screen, biochemical, fluorescence intensity; Kallikrein-7 (Homo sapiens), P49862; purified proKLK7, EDANS-DABCYL substrate fluorescence; 100% is mature enzyme control, 0% vehicle; activation, % at 7 µM; actives 0.9% (n = 370,000);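 active = activation above the mean of all tested compounds plus 3 SD, computed per campaign excluding outliers beyond control limits, cut at about 13% in these data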
Target sequence (P49862 whole entry, looked up): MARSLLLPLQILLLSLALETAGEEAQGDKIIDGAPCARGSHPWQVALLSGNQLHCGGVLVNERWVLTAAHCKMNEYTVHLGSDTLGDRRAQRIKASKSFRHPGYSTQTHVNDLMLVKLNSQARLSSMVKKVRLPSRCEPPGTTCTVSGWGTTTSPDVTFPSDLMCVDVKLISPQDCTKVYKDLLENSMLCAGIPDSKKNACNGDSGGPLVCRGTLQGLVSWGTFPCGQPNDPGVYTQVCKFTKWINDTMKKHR
NR2E3 ag-1 – NR2E3 agonists in two-hybrid cells, primary screen, cell-based, luminescence, CHO-S, Gal4-NCOR/VP16-NR2E3; Photoreceptor-specific nuclear receptor (Homo sapiens), Q9Y5X4; inhibition of corepressor binding, % at 3.98 µM; actives 0.35% (n = 360,000); AID 602229, 2012; luciferase;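 active = inhibition above the mean of all tested compounds plus 3 SD, cut at about 70% in these data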;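 also: 0% = DMSO with NR2E3 transfected cells and 100% = cells lacking NR2E3 construct; higher means lower luciferase signal from less NR2E3 corepressor binding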
Target sequence (Q9Y5X4 whole entry, looked up, the tested form may be a part): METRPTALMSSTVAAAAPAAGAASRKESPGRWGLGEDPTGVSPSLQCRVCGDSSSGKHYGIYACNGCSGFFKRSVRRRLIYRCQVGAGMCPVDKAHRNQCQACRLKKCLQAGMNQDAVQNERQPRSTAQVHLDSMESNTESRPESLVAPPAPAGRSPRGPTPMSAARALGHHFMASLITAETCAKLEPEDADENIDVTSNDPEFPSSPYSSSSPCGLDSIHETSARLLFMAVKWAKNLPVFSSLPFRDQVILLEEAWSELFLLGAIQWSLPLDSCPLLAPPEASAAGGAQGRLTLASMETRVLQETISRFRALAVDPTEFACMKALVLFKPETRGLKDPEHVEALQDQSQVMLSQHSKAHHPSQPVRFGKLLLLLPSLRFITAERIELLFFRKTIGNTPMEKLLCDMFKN
ADAM10 inh – human ADAM10 inhibitors, primary screen, biochemical, QFRET, HTS | recombinant ADAM10, EDANS/DABCYL FRET peptide cleavage, 3 h | actives 0.62% (n = 370,000) | inhibition, % at 7 µM | AID 720582, 2013 | Disintegrin and metalloproteinase domain-containing protein 10 (Homo sapiens), O14672;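 active = inhibition above a per-campaign cutoff equal to the mean of compounds falling between control-based bounds plus 3 SD, cut at about 20% in these data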;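 also: 0% = DMSO wells while the 100% control is not disclosed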
NR2E3 ag-2 – inhibitors of NR2E3-RetCOR corepressor binding, primary screen, NR2E3 agonist project, biochemical, TR-FRET, GST-NR2E3, biotin-RetCOR | Photoreceptor-specific nuclear receptor (Homo sapiens), Q9Y5X4 | 1536-well | inhibition of corepressor binding, % at 4.78 µM | actives 0.12% (n = 320,000) | AID 2300, 2010;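 active = percent inhibition above the cutoff of mean plus 3 SD of all tested compounds, set per screening campaign, cut at about 20% in these data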;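 also: 0% = DMSO wells and 100% = biotin wells as full block of FRET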
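Assay system: NR2E3–RetCOR corepressor complex. Quantity: 1.35 nM GST-NR2E3. Buffer or medium: pH 7.5 Tris-based buffer. Reagent: biotinylated RetCOR corepressor at 7 nM final. Schedule: 5 h at 4 °C. Detection: TR-FRET, emission read at 617 and 671 nm. Replicates: one well per compound, singlicate testing.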
ADAM17 inh – ADAM17 inhibitors, primary screen, biochemical, QFRET. Disintegrin and metalloproteinase domain-containing protein 17 (Homo sapiens), P78536. recombinant ADAM17, EDANS/DABCYL FRET peptide cleavage. inhibition, % at 6.95 µM. actives 0.83% (n = 370,000);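 active = inhibition above the mean of compounds lying between control limits plus 3 SD, set per campaign, cut at about 8.5% in these data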;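 also: 0% = DMSO-only wells as the low control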
JMJD2C inh – inhibitors of GASC-1 histone demethylase, primary screen, biochemical, fluorescence, DELFIA europium; actives 0.069% (n = 330,000); inhibition, % at 2.35 µM; GST-JMJD2C(1-420) H3K9me3 demethylation; AID 2099, 2009;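 active = more than half of a compound's replicate wells show inhibition beyond 50%, single wells judged on their own value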;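 also: signal counts dimethyl H3K9 product captured on neutravidin plate; 0% = median of DMSO wells and 100% = 0.3 times that DMSO median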
proKLK7 act conf – proKLK7 zymogen activators, confirmation, biochemical, fluorescence intensity, triplicate. shares compounds with KLK7 zymogen act. purified proKLK7, EDANS-DABCYL substrate fluorescence; scaled: vehicle 0, mature enzyme 100. activation, % at 7 µM. actives 68% (n = 3,200);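 active = activation, as change over the incubation, above the mean of all tested compounds plus 3 SD, cut at about 13% in these data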
EDANS-DABCYL int – EDANS-DABCYL substrate optical interference, artefact control for kallikrein-7 zymogen activator project, biochemical, fluorescence intensity, high throughput; shares compounds with KLK7 zymogen act; no enzyme, 4 h; solvent 0%, active enzyme control 100%; activation, % at 7 µM; actives 80% (n = 3,200); AID 686952, 2013;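 active = activation above the all-compound mean plus 3 SD, ignoring values outside control-based bounds, cut at about 4.8% in these data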;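 also: value is the 4 h activation minus the activation read at time zero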
EDANS interf – optically interferes with EDANS-DABCYL fluorescence, kallikrein-7 activator counter-screen. shares compounds with KLK7 zymogen act. EDANS-DABCYL peptide fluorescence interference, no enzyme. EC50, µM. actives 20% (n = 250). AID 720493;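 active = compounds that raise the fluorescence signal in this interference counterscreen, with EC50 at or below 10 µM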;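 also: intact quenched peptide substrate alone read at 355 nm excitation and 520 nm emission; signal is fluorescence gain from T0 to T4 after four hours at room temperature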
The depositor's hits bear a star; i = inactive; x = no result shown.

SMILES | KLK7 zymogen act | NR2E3 ag-1 | ADAM10 inh | NR2E3 ag-2 | ADAM17 inh | JMJD2C inh | proKLK7 act conf | EDANS-DABCYL int | others
Cc1cc(-c2nc(C)c(C(=O)NN)s2)no1 | -2 | 0 | 5 | 0 | -2 | x | x | x
COC(=O)C1=CN(c2ccc(OC)cc2OC)C(N)=C(C#N)C1c1ccccc1F (stereo unspecified) | 114* | x | -109 | x | -29 | x | 19* | 41*
O=C1CCCN1c1ccc(S(=O)(=O)Nc2cccnc2)cc1 | 0 | -7 | -9 | 3 | -5 | -1 | x | x
O=C(NC1CCc2ccccc21)c1cc(COc2ccc(F)cc2Cl)on1 (stereo unspecified) | 1 | -34 | 9 | -1 | 0 | -6 | x | x
Cc1cnc2ccc(F)cc2c1 | 1 | -7 | 5 | x | 3 | x | x | x
COc1cccc(CN2CC(C(=O)NCCOc3cccnc3)CCC2=O)c1 (stereo unspecified) | 0 | 9 | -6 | -1 | 8 | 0 | x | x
CNc1cnc(-c2ccc(F)c(F)c2F)cn1 | 13* | -97 | i | x | -487 | x | 13* | 13*
Nc1cc2nn(-c3ccccc3)nc2cc1Cl | 21* | -181 | i | x | -182 | 23 | -50 | -39
COCCNC(=O)Cc1c(C)c2c(cc(C)c3c(C)coc32)oc1=O | 16* | -24 | -235 | -4 | -100 | 7 | -15 | -58
COCCNC(=O)c1cc2c(=O)n3cccc(C)c3nc2n(Cc2ccncc2)c1=N | 141* | 7 | i | 3 | i | 0 | 44* | 54*
CC(=O)Oc1ccc(-c2cc3c(OC(C)=O)cc(OC(C)=O)cc3oc2=O)cc1 | 80* | -28 | i | 1 | i | -3 | 63* | 72*
CS(=O)(=O)c1ccc(-c2sc3cc4c(cc3c2C(=O)NN2CCOCC2)OCO4)cc1 | 43* | -22 | i | x | -344 | 25 | 35* | 28* | EDANS interf=>70
COc1ccc(/C=C(\NC(=O)c2ccccc2Cl)C(=O)NCCCC(=O)O)cc1 | 0 | 0 | -11 | x | -4 | 15 | x | x
Cc1[nH]nc(NCCO)c1[N+](=O)[O-] | 0 | -8 | 2 | -9 | -3 | -1 | x | x
CN(Cc1ccccc1)C(=O)OCc1cn(Cc2ccc(Cl)cc2)nn1 | 0 | x | 2 | x | -1 | x | x | x
COCCCn1c(=N)c(C(N)=S)cc2c(=O)n3cccc(C)c3nc21 | 35* | -25 | i | 0 | i | 1 | 21* | 24*
CC1=NN(C(N)=S)C(=O)C1N=Nc1ccccc1[N+](=O)[O-] (stereo unspecified) | 0 | -1 | 1 | x | 0 | x | x | x
CC(=O)C1CCC2C3CCC4=CC(=O)CCC4(C)C3C(O)CC12C (stereo unspecified) | 0 | 3 | 10 | x | 0 | x | x | x
CCCCS(=O)(=O)N1C2=NC3=C(C(=O)N(CCOC)C3=O)C3N(C)c4ccccc4[C@]23C[C@H]1CO (stereo partly specified) | 0 | x | -4 | x | -3 | x | x | x
COc1cc2ccc(=O)oc2c(O)c1OCC=C(C)C | 148* | -36 | -134 | 0 | -50 | -4 | 152* | 151*
Cc1coc2c1c(C)cc1oc(=O)c(CC(=O)NCCC(=O)O)c(C)c12 | 30* | -15 | i | 3 | -365 | 10 | 64* | 75*
CCOC(=O)c1ccccc1NC(=O)Cc1ccc(OC)c(S(=O)(=O)N2CCOCC2)c1 | 0 | -16 | -12 | x | 0 | 4 | x | x
COc1ccc(S(=O)(=O)N2CCOCC2)cc1NC(=O)COC(=O)C1CC1C (stereo unspecified) | 1 | -21 | -7 | 3 | -3 | 0 | x | x
O=C(Nc1ccc(NC(=O)c2ccccc2O)cc1)Nc1ccc(F)cc1F | 31* | -4 | -73 | -4 | -29 | 4 | 16* | 10* | EDANS interf=9.7*
Cc1cc(C)c(C#N)c(SCC(=O)C2CC2)n1 | 89* | -58 | -161 | -2 | -73 | 12 | 121* | 135*
SMILES | KLK7 zymogen act | NR2E3 ag-1 | ADAM10 inh | NR2E3 ag-2 | ADAM17 inh | JMJD2C inh | proKLK7 act conf | EDANS-DABCYL int | others
CCN1CCCC1Cn1cnc2c([nH]c3ccc(OC)cc32)c1=O (stereo unspecified) | 24* | 7 | -445 | 0 | -154 | -2 | 9 | 10*
CCN(CC)CCN1C(=O)c2ccccc2NC1c1cc(OC)c(OC)c(OC)c1 (stereo unspecified) | 99* | 3 | i | -2 | -452 | -2 | 14* | 18*
CC[C@H]1C(c2ccc(F)cc2)=NN(c2ccccc2)[C@@H]1CO | 22* | -18 | i | x | i | x | -94 | -120
Fc1ccc2c(c1)C1C=CCC1C(c1cc3c(cc1Br)OCO3)N2 (stereo unspecified) | 0 | -8 | 1 | -1 | -4 | 4 | x | x
CCC(C(=O)O/N=C(\N)c1ccccc1)c1ccccc1 (stereo unspecified) | 0 | -1 | -2 | 0 | -1 | 1 | x | x
CC1Nc2nc(N(C)C)[nH]c(=O)c2NC1C (stereo unspecified) | 19* | 10 | -471 | 1 | -136 | -14 | 12 | 18*
CC(C)(C)OC(=O)N(CCc1ccccc1)Cc1ccccc1OCc1ccc(NC(=O)C2CCC2)cc1 | 0 | -15 | -3 | x | -1 | x | x | x
COc1ccc(/C=N/NC(=O)CN(C)S(=O)(=O)c2ccc(NC(C)=O)cc2)cc1 | 0 | 10 | 3 | -1 | -2 | 7 | x | x

Bioassay records from PubChem.
